According to ChEMBL document CHEMBL4118021, “Studies of TAK1-centered polypharmacology with novel covalent TAK1 inhibitors” (Bioorg Med Chem, 2017):
Values belong to the molecule of their own block, whether it stands above or below them. Active and inactive are the calls of the source. No cut-off for these calls is given here.

Assays:
[1] = molecular target: T1, Mitogen-activated protein kinase kinase kinase 7 (Homo sapiens) (UniProt O43318); test: Inhibition of biotin-labeled N-(2-(2-(2-(2-(4-(4-((4-((2-Acrylamidophenyl)amino)-5-chloropyrimidin-2-yl)amino)phenyl)piperazin-1-yl)ethoxy)ethoxy)ethoxy)ethyl)-5-((3aS,4S,6aR)-2-oxohexahydro-1H-thieno[3,4-d]imidazol-4-yl)pentanamide probe binding to TAK1 in human NCI-H358 cells at 10 uM after 6 hrs by immunoblot based competitive pull down assay; assay type: cell-based
T1 sequence (whole entry): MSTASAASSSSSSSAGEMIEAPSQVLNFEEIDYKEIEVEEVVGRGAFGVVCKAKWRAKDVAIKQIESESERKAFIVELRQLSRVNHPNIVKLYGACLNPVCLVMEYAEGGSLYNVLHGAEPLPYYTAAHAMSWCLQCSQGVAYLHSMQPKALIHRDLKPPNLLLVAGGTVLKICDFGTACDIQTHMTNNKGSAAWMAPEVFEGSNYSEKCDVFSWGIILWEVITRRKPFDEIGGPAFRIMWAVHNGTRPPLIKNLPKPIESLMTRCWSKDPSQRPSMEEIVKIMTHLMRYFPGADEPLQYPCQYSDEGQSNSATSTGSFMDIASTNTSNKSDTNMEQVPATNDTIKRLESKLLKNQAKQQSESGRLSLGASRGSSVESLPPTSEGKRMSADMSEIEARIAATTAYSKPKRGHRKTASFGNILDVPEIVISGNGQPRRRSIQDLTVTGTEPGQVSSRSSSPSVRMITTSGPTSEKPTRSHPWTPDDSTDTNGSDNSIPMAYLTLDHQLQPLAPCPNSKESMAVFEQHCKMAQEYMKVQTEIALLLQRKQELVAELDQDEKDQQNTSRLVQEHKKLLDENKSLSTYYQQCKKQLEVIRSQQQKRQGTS
Method in brief: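 H358 cells given 1 or 10 μM compound for 6 h, medium removed, cells rinsed twice with cold PBS and lysed in MPER buffer. Lysates incubated overnight at 4 °C with 1 μM biotinylated covalent probe, captured on streptavidin beads, and TAK1 recovery assessed by immunoblotting with anti-TAK1 antibody.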

[2] = molecular target: T2, Dual specificity mitogen-activated protein kinase kinase 5 (Homo sapiens) (UniProt Q13163); test: Inhibition of human MEK5 (98 to 448 residues) expressed in mammalian expression system assessed as enzyme activity at 10 uM by KINOMEScan assay relative to control; set-up: scale not given: the % may be the effect or the level left
T2 sequence (whole entry): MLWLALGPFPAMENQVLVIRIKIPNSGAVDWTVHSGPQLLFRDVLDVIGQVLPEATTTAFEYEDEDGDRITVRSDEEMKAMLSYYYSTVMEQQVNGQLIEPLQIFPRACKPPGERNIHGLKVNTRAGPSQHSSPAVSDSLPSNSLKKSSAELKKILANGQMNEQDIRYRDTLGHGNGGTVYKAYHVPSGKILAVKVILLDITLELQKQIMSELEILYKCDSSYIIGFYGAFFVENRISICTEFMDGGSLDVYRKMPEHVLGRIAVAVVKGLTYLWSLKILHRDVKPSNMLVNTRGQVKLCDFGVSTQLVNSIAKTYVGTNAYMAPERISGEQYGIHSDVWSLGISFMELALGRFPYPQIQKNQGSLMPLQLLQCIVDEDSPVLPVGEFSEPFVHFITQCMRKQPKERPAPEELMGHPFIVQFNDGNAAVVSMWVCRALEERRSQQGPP
Method in brief: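 In vitro ATP-site competition binding assay across a panel of 456 kinases, with compound tested at 1 and 10 μM.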

[3] = molecular target: Serine/threonine-protein kinase RIO3 (Homo sapiens) (UniProt O14730); test: Inhibition of full length human RIOK3 (1 to 519 residues) expressed in bacterial expression system assessed as enzyme activity at 10 uM by KINOMEScan assay relative to control; set-up: scale not given: the % may be the effect or the level left
Chain of Serine/threonine-protein kinase RIO3 (Homo sapiens) (O14730 whole entry, the tested form may be a part): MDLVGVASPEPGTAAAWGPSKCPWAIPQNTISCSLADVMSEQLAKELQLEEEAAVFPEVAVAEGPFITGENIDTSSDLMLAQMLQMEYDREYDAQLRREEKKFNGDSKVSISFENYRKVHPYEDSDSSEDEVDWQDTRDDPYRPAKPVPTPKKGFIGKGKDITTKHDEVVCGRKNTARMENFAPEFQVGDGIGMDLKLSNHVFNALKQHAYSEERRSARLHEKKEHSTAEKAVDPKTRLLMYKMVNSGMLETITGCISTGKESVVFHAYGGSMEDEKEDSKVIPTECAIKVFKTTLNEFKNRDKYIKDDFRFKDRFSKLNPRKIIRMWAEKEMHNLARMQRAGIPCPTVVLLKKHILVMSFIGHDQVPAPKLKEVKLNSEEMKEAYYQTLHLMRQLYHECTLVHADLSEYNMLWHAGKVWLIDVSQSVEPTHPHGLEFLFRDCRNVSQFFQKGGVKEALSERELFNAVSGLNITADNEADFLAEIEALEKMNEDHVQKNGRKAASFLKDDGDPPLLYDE
Method in brief: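 In vitro ATP-site competition binding assay (KinomeScan) across a panel of 456 kinases. Compound was tested at 1 and 10 μM. The read-out is the binding inhibition score relative to control.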

[4] = molecular target: Proteasome activator complex subunit 3 (Homo sapiens) (UniProt P61289); test: Binding affinity to PSME3 in human NCI-H23 cells at 1 uM by mass spectrometry based pull down assay; assay type: cell-based
Chain of Proteasome activator complex subunit 3 (Homo sapiens) (P61289 whole entry, one chain of several): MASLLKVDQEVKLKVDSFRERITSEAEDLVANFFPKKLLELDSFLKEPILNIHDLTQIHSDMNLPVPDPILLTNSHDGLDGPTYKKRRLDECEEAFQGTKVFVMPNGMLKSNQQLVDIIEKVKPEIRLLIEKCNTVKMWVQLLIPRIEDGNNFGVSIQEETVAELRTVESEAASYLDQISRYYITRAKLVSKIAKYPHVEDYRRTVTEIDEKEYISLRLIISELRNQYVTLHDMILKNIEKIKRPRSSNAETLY

[5] = molecular target: Apoptosis regulator BAX (Homo sapiens) (UniProt Q07812); test: Binding affinity to BAX in human NCI-H23 cells at 1 uM by mass spectrometry based pull down assay; assay type: cell-based
Chain of Apoptosis regulator BAX (Homo sapiens) (Q07812 whole entry): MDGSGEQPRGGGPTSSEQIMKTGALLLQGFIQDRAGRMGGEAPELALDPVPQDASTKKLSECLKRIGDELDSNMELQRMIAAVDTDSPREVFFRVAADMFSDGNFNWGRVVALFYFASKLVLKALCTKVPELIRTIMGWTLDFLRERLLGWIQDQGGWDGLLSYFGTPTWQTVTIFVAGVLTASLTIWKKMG

[6] = molecular target: T3, 80S Ribosome (Homo sapiens) (UniProt P08865+P42677+P62753+P15880+P23396+P61247+P62701+P22090+P46782+P62081+P62241+P46781+P46783+P62280+P25398+P62277+P62263+P62841+P62244+P62249+P08708+P62269+P39019+P60866+P63220+P62266+P62847+P62851+P62854+P62979+P62857+P62273+P62861+P39023+P36578+P46777+Q02878+P18124+P62424+P62917+P32969+P27635+P62906+P62913+P30050+P26373+P40429+P50914+P61313+P18621+Q07020+Q02543+P84098+P46778+P35268+P62829+P62750+P83731+P61254+P61353+P46776+P46779+P47914+P62888+P62899+P62910+P49207+P42766+P18077+Q9Y3U8+P83881+P61927+P61513+P63173+P62891+P62945+P05388+P05386); test: Binding affinity to RPS9 in human NCI-H358 cells at 1 uM by mass spectrometry based pull down assay; assay type: cell-based
[7] = molecular target: Cyclin-dependent kinase 4 (Homo sapiens) (UniProt P11802); test: Binding affinity to CDK4 in human NCI-H358 cells at 1 uM by mass spectrometry based pull down assay; assay type: cell-based
Chain of Cyclin-dependent kinase 4 (Homo sapiens) (P11802 whole entry): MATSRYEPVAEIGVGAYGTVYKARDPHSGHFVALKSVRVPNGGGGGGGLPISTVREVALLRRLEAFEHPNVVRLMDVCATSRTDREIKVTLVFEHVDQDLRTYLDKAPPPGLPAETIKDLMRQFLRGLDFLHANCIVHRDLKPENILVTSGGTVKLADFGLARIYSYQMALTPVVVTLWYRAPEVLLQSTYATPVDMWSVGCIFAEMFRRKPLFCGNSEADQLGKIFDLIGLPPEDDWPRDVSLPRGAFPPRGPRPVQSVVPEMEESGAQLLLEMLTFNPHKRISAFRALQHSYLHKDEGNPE

[8] = molecular target: T3, 80S Ribosome (Homo sapiens); test: Binding affinity to RPL10 in human NCI-H23 cells at 1 uM by mass spectrometry based pull down assay; assay type: cell-based
[9] = molecular target: Thioredoxin reductase 1, cytoplasmic (Homo sapiens) (UniProt Q16881); test: Binding affinity to TXNRD1 in human NCI-H358 cells at 1 uM by mass spectrometry based pull down assay; assay type: cell-based
Chain of Thioredoxin reductase 1, cytoplasmic (Homo sapiens) (Q16881 whole entry): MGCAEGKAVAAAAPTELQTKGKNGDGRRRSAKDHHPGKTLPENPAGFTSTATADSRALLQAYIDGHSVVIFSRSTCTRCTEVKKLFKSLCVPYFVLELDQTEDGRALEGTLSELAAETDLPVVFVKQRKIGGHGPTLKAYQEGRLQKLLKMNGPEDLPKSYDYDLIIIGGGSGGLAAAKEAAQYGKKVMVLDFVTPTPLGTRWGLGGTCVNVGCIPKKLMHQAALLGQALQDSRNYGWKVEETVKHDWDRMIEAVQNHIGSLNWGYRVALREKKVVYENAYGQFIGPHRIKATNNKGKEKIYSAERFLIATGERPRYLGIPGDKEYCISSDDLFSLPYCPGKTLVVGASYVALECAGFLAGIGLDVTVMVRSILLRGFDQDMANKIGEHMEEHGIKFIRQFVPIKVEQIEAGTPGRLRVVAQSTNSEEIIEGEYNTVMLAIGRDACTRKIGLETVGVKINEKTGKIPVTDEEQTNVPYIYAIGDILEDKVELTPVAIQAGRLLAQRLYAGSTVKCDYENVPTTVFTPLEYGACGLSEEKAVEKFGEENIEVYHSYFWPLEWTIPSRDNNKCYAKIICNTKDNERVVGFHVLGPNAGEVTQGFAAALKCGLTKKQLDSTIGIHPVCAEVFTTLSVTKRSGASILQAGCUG

[10] = molecular target: AH receptor-interacting protein (Homo sapiens) (UniProt O00170); test: Binding affinity to AIP in human NCI-H23 cells at 1 uM by mass spectrometry based pull down assay; assay type: cell-based
Chain of AH receptor-interacting protein (Homo sapiens) (O00170 whole entry): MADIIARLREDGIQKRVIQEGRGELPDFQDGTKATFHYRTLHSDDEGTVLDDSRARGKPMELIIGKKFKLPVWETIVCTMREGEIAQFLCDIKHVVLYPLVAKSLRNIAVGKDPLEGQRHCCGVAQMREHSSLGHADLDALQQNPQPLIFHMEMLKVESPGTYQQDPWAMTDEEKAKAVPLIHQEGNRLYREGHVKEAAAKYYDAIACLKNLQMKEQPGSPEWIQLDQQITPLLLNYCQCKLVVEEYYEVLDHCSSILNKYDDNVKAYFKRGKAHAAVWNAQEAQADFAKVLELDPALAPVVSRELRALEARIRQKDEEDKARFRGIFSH
Method in brief: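 NCI-H23 or NCI-H358 cells were grown and lysed. Lysates were incubated overnight at 4 °C with 1 μM biotinylated covalent probe or DMSO, then pulled down on streptavidin beads. Proteins were run on polyacrylamide gels and stained with Coomassie. Bands were excised, digested and identified by mass spectrometry.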

[11] = molecular target: Isocitrate dehydrogenase [NAD] subunit alpha, mitochondrial (Homo sapiens) (UniProt P50213); test: Binding affinity to IDH3A in human NCI-H358 cells at 1 uM by mass spectrometry based pull down assay; assay type: cell-based
Chain of Isocitrate dehydrogenase [NAD] subunit alpha, mitochondrial (Homo sapiens) (P50213 whole entry): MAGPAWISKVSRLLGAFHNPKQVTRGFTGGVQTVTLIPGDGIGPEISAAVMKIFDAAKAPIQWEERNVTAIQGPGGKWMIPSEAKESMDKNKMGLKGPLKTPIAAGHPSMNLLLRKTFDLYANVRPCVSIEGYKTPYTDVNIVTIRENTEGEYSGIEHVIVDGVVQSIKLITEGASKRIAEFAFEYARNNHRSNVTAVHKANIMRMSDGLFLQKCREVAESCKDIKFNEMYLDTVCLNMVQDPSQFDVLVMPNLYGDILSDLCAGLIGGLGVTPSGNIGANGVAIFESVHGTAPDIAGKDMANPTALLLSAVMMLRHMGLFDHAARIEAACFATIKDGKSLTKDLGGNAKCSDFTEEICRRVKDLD

[12] = molecular target: E3 ubiquitin-protein ligase TRIM33 (Homo sapiens) (UniProt Q9UPN9); test: Binding affinity to TRIM33 in human NCI-H23 cells at 1 uM by mass spectrometry based pull down assay; assay type: cell-based
Chain of E3 ubiquitin-protein ligase TRIM33 (Homo sapiens) (Q9UPN9 whole entry): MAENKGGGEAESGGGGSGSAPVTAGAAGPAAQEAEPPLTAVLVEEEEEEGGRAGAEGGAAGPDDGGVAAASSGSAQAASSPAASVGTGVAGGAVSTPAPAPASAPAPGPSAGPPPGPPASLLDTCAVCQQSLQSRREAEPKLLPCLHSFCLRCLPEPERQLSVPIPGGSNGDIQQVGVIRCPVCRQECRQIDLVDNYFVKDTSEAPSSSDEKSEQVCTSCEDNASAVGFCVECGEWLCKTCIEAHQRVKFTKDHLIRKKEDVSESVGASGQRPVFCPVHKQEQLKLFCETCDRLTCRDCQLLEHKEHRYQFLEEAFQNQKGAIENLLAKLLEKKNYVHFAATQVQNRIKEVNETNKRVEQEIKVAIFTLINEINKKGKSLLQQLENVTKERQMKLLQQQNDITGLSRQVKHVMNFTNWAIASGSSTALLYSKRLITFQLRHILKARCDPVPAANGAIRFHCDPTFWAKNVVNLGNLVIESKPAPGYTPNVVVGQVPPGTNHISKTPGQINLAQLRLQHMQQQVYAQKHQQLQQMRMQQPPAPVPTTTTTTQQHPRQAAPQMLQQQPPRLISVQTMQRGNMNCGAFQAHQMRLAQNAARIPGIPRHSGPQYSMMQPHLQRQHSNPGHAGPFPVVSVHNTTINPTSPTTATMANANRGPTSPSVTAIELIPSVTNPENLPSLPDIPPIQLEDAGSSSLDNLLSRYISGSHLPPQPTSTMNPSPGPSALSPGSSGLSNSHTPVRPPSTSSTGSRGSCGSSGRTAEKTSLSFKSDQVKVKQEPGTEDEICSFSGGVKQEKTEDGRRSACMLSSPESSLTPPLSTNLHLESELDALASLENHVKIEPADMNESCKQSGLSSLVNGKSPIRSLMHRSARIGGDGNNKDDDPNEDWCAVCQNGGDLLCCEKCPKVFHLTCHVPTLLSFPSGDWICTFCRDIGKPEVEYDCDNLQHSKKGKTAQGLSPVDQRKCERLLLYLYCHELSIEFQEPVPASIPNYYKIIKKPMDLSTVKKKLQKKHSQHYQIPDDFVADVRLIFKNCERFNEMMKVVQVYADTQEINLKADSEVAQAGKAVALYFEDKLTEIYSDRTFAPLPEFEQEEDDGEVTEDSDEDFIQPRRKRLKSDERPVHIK

[13] = molecular target: Hippocalcin-like protein 1 (Homo sapiens) (UniProt P37235); test: Binding affinity to HPCAL1 in human NCI-H358 cells at 1 uM by mass spectrometry based pull down assay; assay type: cell-based

Structure (SMILES): C=CC(=O)Nc1ccccc1Oc1nc(Nc2cnn(CCOC)c2)ncc1Cl
inhibition [1]: Active

Structure (SMILES): COc1cc(O)c2c(c1)/C=C/C[C@H](O)[C@H](O)C(=O)/C=C\C[C@H](C)OC2=O
Activity [2]: 0.1%
Activity [3]: 0%

Activity [4]: Active
Activity [5]: Active
Activity [6]: Active
Activity [7]: Active
Activity [8]: Active
Activity [9]: Active
Activity [10]: Active
Activity [11]: Active
Activity [12]: Active
Activity [13]: Active
Structure (SMILES): C=CC(=O)Nc1ccccc1Nc1nc(Nc2ccc(N3CCN(CCOCCOCCOCCNC(=O)CCCC[C@@H]4SC[C@@H]5NC(=O)N[C@@H]54)CC3)cc2)ncc1Cl
